From ChEMBL document CHEMBL4196009, “Novel vitexin-inspired scaffold against leukemia” (Eur J Med Chem, 2018)
Active and inactive are the calls of the source. No cut-off for these calls is given here.

How the values were obtained:
KOPN-8 [1] = test: Induction of apoptosis in human KOPN8 cells assessed as early apoptotic cells at 10 uM after 24 hrs by Annexin V-FITC/propidium iodide staining-based flow cytometry (reference value: 0.1%); type: functional
Outline: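 KOPN-8 cells treated 24 h alongside a DMSO vehicle and a staurosporine (2.0 µM) positive control. Apoptosis was scored by FITC Annexin V / propidium iodide flow cytometry with quadrant gating (early, late apoptotic). DNA content was measured by PI staining to give the percentage of cells in G0/G1, S and G2/M. Groups were compared by t-test; error bars are SD.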

KOPN-8 [2] = test: Induction of apoptosis in human KOPN8 cells assessed as late apoptotic cells at 10 uM after 24 hrs by Annexin V-FITC/propidium iodide staining-based flow cytometry (reference value: 9.5%); type: functional
Outline: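 KOPN-8 cells were treated for 24 h, with a DMSO vehicle control and a staurosporine positive control. Cells were stained with FITC-Annexin V and propidium iodide and analysed by flow cytometry. Quadrant gating separated viable, early apoptotic, late apoptotic (Q2) and necrotic populations.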

SUP-B15 = test: Induction of apoptosis in human SUP-B15 cells assessed as necrotic cells at 10 uM after 24 hrs by Annexin V-FITC/propidium iodide staining-based flow cytometry (reference value: 9.2%); type: functional
[3] = target: T1, Retinoblastoma-associated protein (Homo sapiens) (UniProt P06400); test: Inhibition of Rb phosphorylation in human KOPN8 cells assessed as ratio of phosphorylated Rb to total Rb levels at 10 uM after 3 hrs by Western blot analysis relative to control; type: cell-based
T1 sequence (whole entry): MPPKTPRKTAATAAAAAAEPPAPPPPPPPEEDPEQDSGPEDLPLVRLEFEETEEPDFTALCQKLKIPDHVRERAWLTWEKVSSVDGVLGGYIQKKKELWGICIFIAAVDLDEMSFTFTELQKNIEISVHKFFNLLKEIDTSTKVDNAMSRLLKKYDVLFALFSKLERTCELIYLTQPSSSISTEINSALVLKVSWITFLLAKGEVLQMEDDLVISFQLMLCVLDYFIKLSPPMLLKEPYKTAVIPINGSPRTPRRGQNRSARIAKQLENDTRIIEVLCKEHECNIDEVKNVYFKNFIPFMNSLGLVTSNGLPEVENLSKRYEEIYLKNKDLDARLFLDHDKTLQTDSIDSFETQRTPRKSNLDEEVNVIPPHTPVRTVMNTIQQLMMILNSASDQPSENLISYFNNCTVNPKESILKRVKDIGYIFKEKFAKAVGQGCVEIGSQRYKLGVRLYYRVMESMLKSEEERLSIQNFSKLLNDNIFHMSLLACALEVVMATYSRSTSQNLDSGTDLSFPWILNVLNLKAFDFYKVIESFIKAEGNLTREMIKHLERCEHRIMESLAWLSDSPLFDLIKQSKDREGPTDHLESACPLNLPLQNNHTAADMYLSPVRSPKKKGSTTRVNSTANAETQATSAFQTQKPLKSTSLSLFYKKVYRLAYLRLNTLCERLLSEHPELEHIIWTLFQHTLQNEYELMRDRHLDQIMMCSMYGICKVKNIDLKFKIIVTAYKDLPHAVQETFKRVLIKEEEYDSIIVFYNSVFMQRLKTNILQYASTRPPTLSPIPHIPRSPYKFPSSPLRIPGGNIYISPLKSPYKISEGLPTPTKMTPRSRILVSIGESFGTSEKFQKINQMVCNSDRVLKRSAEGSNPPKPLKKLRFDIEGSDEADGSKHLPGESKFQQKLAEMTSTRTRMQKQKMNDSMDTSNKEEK
Outline: (§1)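 KOPN-8 pre-B ALL cells were treated for 3 h and 24 h, with or without N-acetyl cysteine added to a parallel set of cells as an antioxidant/ROS quencher. Lysates were analysed by Western blot for phosphorylated Rb and total Rb. The same blots also probed PARP cleavage, Mcl-1, Ser-2-phosphorylated RNAPII CTD and cMyc.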

MCF7 = test: Induction of oxidative stress in human MCF7 cells transfected with mRuby-Mito-7 with fugene assessed as increase in intracellular total ROS levels at 50 uM treated 30 mins post NAC addition measured after 1 hr by fluorimetric analysis; type: functional, cell-based
Outline: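 MCF-7 cells carried an mRuby-Cox8A mitochondrial label. They were exposed to 50 of compound, alone or together with 50 of N-acetylcysteine, for 1 h. Cells were then stained with CellROX green (ex/em 485/520 nm) plus Hoechst 33342 nuclear stain. Total and mitochondrial ROS fluorescence was imaged in live cells and quantified relative to control.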

KOPN-8 [4] = test: Induction of apoptosis in human KOPN8 cells assessed as effect on Mcl-1 level at 30 uM pre-treated with NAC for 1 hr and measured after 3 hrs by Western blot analysis relative to control; type: functional
Outline: (§2)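 KOPN-8 cells were exposed to compound for 3 h and 24 h, with or without N-acetylcysteine added to a parallel set as antioxidant. Lysates were analysed by Western blot for cleaved PARP, Mcl-1, Ser-2-phosphorylated RNAPII CTD, cMyc, total Rb and pRb. Signals were compared against controls for dose-dependent change.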

KOPN-8 [5] = test: Induction of apoptosis in human KOPN8 cells assessed as effect on Mcl-1 level at 10 uM pre-treated with NAC for 1 hr and measured after 24 hrs by Western blot analysis relative to control; type: functional
Homo sapiens [6] = organism: Homo sapiens; test: Inhibition of RNA polymerase 2 C-terminal domain phosphorylation at Ser2 residue in human KOPN8 cells at 30 uM after 3 hrs by Western blot analysis relative to control; type: cell-based; outline: as §2
Homo sapiens [7] = organism: Homo sapiens; test: Inhibition of RNA polymerase 2 C-terminal domain phosphorylation at Ser2 residue in human KOPN8 cells at 100 uM after 3 hrs by Western blot analysis relative to control; type: cell-based; outline: as §2
Homo sapiens [8] = organism: Homo sapiens; test: Inhibition of RNA polymerase 2 C-terminal domain phosphorylation at Ser2 residue in human KOPN8 cells at 10 uM pre-treated with NAC for 1 hr and measured after 24 hrs by Western blot analysis relative to control; type: cell-based; outline: as §2
Homo sapiens [9] = organism: Homo sapiens; test: Inhibition of RNA polymerase 2 C-terminal domain phosphorylation at Ser2 residue in human KOPN8 cells at 30 uM after 24 hrs by Western blot analysis relative to control; type: cell-based; outline: as §2
Homo sapiens [10] = organism: Homo sapiens; test: Inhibition of RNA polymerase 2 C-terminal domain phosphorylation at Ser2 residue in human KOPN8 cells at 100 uM after 24 hrs by Western blot analysis relative to control; type: cell-based; outline: as §2
KOPN-8 [11] = test: Effect on c-Myc expression in human KOPN8 cells at 100 uM pre-treated with NAC for 1 hr and measured after 3 hrs by Western blot analysis relative to control; type: functional
[12] = target: T1, Retinoblastoma-associated protein (Homo sapiens); test: Inhibition of Rb phosphorylation in human KOPN8 cells assessed as ratio of phosphorylated Rb to total Rb levels at 10 uM after 24 hrs by Western blot analysis relative to control; type: cell-based; outline: as §1
[13] = target: T1, Retinoblastoma-associated protein (Homo sapiens); test: Inhibition of Rb phosphorylation in human KOPN8 cells assessed as ratio of phosphorylated Rb to total Rb levels at 100 uM pre-treated with NAC for 1 hr and measured after 24 hrs by Western blot analysis relative to control; type: cell-based; outline: as §1
KOPN-8 [14] = test: Induction of apoptosis in human KOPN8 cells assessed as upregulation of cleaved PARP level at 0.5 uM after 24 hrs by Western blot analysis; type: functional, cell-based; outline: as §2
Homo sapiens [15] = organism: Homo sapiens; test: Inhibition of RNA polymerase 2 C-terminal domain phosphorylation at Ser2 residue in human KOPN8 cells at 0.5 uM after 3 hrs by Western blot analysis relative to control; type: cell-based; outline: as §2

Row | Compound | Activity (KOPN-8 [1]) [%] | Activity (KOPN-8 [2]) [%] | Activity (SUP-B15) [%] | fold change (FC) [3] | Activity (MCF7) | fold change (FC) (KOPN-8 [4]) | fold change (FC) (KOPN-8 [5]) | fold change (FC) (Homo sapiens [6]) | fold change (FC) (Homo sapiens [7]) | fold change (FC) (Homo sapiens [8]) | fold change (FC) (Homo sapiens [9]) | fold change (FC) (Homo sapiens [10]) | fold change (FC) (KOPN-8 [11]) | fold change (FC) [12] | fold change (FC) [13] | Activity (KOPN-8 [14]) | fold change (FC) (Homo sapiens [15])
1 | COc1ccc(-c2c(I)c(=O)c3c(OC)cc(OC)cc3n2S(=O)(=O)c2ccc(OC)cc2)cc1 | 0.2 | 69.2 | 15.7 | 1 | inactive | 0.8 | 0.8 | 1 | 1.4 | 1.5 | 1.6 | 0.2 | 0.5 | 1 | 1.2 | – | –
2 | CN(C)C(=O)c1cc2cnc(Nc3ccc(N4CCNCC4)cn3)nc2n1C1CCCC1 [RIBOCICLIB] | – | – | – | – | – | – | – | – | – | – | – | – | – | – | – | inactive | 0.8
